{"data": "Measured values from different studies", "SLC22A8": "Organic anion transporter 3 (SLC22A8, Homo sapiens, UniProt Q8TCC7)", "CDK4 with cyclin D1": "Cyclin-dependent kinase 4, with cyclin D1 (CDK4, Homo sapiens, UniProt P11802)", "OSBP": "Oxysterol-binding protein 1 (OSBP, Homo sapiens, UniProt P22059)", "note": "Compare with care: the assays were run in different laboratories."}
{"SMILES": "C=CC(=O)N1C[C@H](Nc2ncnc3[nH]ccc23)CC[C@@H]1C", "target": "SLC22A8", "test": "transporter uptake, inhibitor", "test system": "HEK293", "setting": "pH 7.4", "quantity": "Ki", "value": "41 µM"}
{"SMILES": "CN(C)C(=O)c1cc2cnc(Nc3cc(C(F)(F)F)c(-c4ccc5c(=O)cc(N6CCOCC6)oc5c4)cn3)nc2n1C1CCCC1", "target": "CDK4 with cyclin D1", "test": "enzyme activity, inhibitor, radiometric", "quantity": "IC50", "value": "> 10 µM"}
{"SMILES": "CN(C)C(=O)c1cc2cnc(Nc3ccc(C(=O)NCCCCCCOc4cccc5c4C(=O)N(C4CCC(=O)NC4=O)C5=O)cc3)nc2n1C1CCCC1 (centres unmarked)", "target": "Cyclin-dependent kinase 4 (CDK4, Homo sapiens, UniProt P11802)", "test": "binding, competition with immobilised ligand", "quantity": "Kd", "value": "< 0.2 µM"}
{"SMILES": "C[S+](CC[C@H](N)C(=O)O)C[C@H]1O[C@@H](n2cnc3c(N)ncnc32)[C@H](O)[C@@H]1O (some centres unmarked)", "target": "tapT (Escherichia coli, UniProt Q47319, D137A)", "test": "binding, ITC", "quantity": "Kd", "value": "590 µM"}
{"SMILES": "CN(C)C(=O)c1cc2cnc(Nc3cc(C(=O)O)cc(-c4ccc5c(=O)cc(N6CCOCC6)oc5c4)c3)nc2n1C1CCCC1", "target": "CDK4 with cyclin D1", "test": "enzyme activity, inhibitor, radiometric", "quantity": "IC50", "value": "7.85 µM"}
{"SMILES": "CCOc1ccc(C(=O)CC(SCc2ccc(OC)cc2)C(=O)O)cc1 (centres unmarked)", "target": "OSBP", "test": "ligand displacement, FP", "quantity": "Ki", "value": "549 µM"}
{"SMILES": "CSC[C@H]1O[C@@H](n2cnc3c(N)ncnc32)[C@H](O)[C@@H]1O", "target": "tapT (Escherichia coli, UniProt Q47319)", "test": "binding, ITC", "quantity": "Kd", "value": "150 µM"}
{"SMILES": "CCOc1ccc(C(=O)CC(SCc2ccccc2)C(=O)O)cc1 (centres unmarked)", "target": "OSBP", "test": "ligand displacement, FP", "quantity": "Ki", "value": "> 1000 µM"}
{"SMILES": "CN(C)C(=O)c1cc2cnc(Nc3cc(C(=O)O)cc(-c4cccc5c(=O)cc(N6CCOCC6)oc45)c3)nc2n1C1CCCC1", "target": "CDK4 with cyclin D1", "test": "enzyme activity, inhibitor, radiometric", "quantity": "IC50", "value": "> 10 µM"}
{"SMILES": "CCOc1ccc(C(=O)CC(SCc2ccc(Br)cc2)C(=O)O)cc1 (centres unmarked)", "target": "OSBP", "test": "ligand displacement, FP", "quantity": "Ki", "value": "459 µM"}
{"SMILES": "Nc1nc2c(ncn2[C@@H]2O[C@H](COP(=O)(O)OP(=O)(O)OP(=O)(O)O)[C@@H](O)[C@H]2O)c(=O)[nH]1", "target": "GTPase KRas (KRAS, Homo sapiens, UniProt P01116, Q61H)", "test": "binding", "quantity": "Kd", "value": "0.118 µM"}
{"SMILES": "CN(C)C(=O)c1cc2cnc(Nc3cccc(-c4cccc5c(=O)cc(N6CCOCC6)oc45)c3)nc2n1C1CCCC1", "target": "CDK4 with cyclin D1", "test": "enzyme activity, inhibitor, radiometric", "quantity": "IC50", "value": "0.336 µM"}
{"SMILES": "CCOc1ccc(C(=O)CC(SCc2ccc(Cl)cc2)C(=O)OC)cc1 (centres unmarked)", "target": "OSBP", "test": "ligand displacement, FP", "quantity": "Ki", "value": "> 1000 µM"}
{"SMILES": "O=C(O)c1ccc2nc(-c3cc(Cl)cc(Cl)c3)oc2c1", "target": "SLC22A8", "test": "transporter uptake, inhibitor", "test system": "HEK293", "setting": "pH 7.4", "quantity": "Ki", "value": "2.36 µM"}
